Data set [1] deals with NIH3T3 cells. As to the kind of experiment: CCK8 anti-proliferative assay, mouse fibroblast cell line. To be noted: for IC50: CCK8; for inhibition at 500 µM: NIH3T3, read-out: Inhibition% @ 0.5 mM; for inhibition at 1000 µM: NIH3T3, read-out: Inhibition% @ 1 mM; for proliferation (fixed cell morphology): NHI3T3, 0.050 mM for 24 h. The format is cell-based. The method in brief:
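NIH3T3 cells in F12K/DMEM with 10% heat-inactivated FBS and penicillin/streptomycin. Log-phase cells seeded at 5 × 10^3 cells/well for 24 h, then exposed to a range of test-compound concentrations for 72 h. Single-point inhibition taken at 1 mM and 0.5 mM. CCK8 added for 1–4 h; absorbance read at 450 nm. IC50 by curve fitting; mean (±SD) of ≥3 independent determinations.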
On the technique in general: Tetrazolium dyes change colour on reduction, which living cells bring about.

The test system of a further data set is HFL1. As to the kind of experiment: CCK8 antiproliferative assay, human fibroblast cell line. Type of data set: cell-based. The conditions noted are these: for proliferation (fixed cell morphology): HFL1, 0.050 mM for 24 h; for IC50: Homo sapiens, HFL1. The method in brief: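 HFL1 human fibroblasts grown in F12K/DMEM with 10% heat-inactivated FBS and penicillin/streptomycin. Cells treated with test compound for 48 h, and viability read by CCK8 absorbance at 450 nm. Curve fitting gave IC50. For morphology, cells were treated for 24 h, fixed, and imaged by light microscopy with a 10× objective.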

A short description of a further data set: Solubility in water. The format is physicochemical. The conditions noted are these: compared with 11a and 11b.
In another data set the test system is NHI3T3 cells. Nature of the data set: Transwell / cell migration assay. The format is cell-based, mouse.
Another data set concerns α-SMA. As to the kind of experiment: Immunofluorescence, α-SMA expression. The format is cell-based, mouse. The conditions noted are these: NHI3T3 cells, TGF-β1 (10 ng mL^−1) and 9d (50 μM). The method in brief: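 NIH3T3 cells grown on coverslips and co-treated with TGF-β1 (10 ng mL−1) and test compound (50 μM) for 24 h. Fixed in 4% paraformaldehyde, then incubated with primary anti-α-SMA overnight at 4 °C. Detected with FITC-conjugated anti-rabbit IgG; nuclei stained with DAPI. Imaged by confocal microscopy; two technical replicates, three biological repeats.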

The subject of a further data set is E-cadherin. As to the kind of experiment: Immunofluorescence, E-cadherin expression. The format is cell-based, mouse. The conditions noted are these: NHI3T3 cells, TGF-β1 (10 ng mL^−1) and 9d (50 μM).
In another data set the test system is KM mice. Nature of the data set: Acute toxicity experiment and histopathologic examination. Type of data set: in vivo. To be noted: caudal vein injection, 100/150/300 mg kg^−1.
The conditions of data set [2]: clinical trials, after administration of pirfenidone; cited from earlier work.
Data set [3] deals with NIH3T3 cells. The conditions noted are these: pirfenidone, reported in the literature; cited from earlier work.
Setting [4] is: Mus musculus, NIH3T3, NIH3T3 cells, averages ±SD of at least three determinations.
The mark [5] stands for this setting: Mus musculus, NIH3T3, NIH3T3 cells.

Where two headings read alike, the source gives them in different places.

Broadly, the IC50 is the concentration that gives 50% inhibition. Take “1-Benzyl-5-(trifluoromethyl)pyridin-2(1H)-one [Compound 7a]”: in the data set on NIH3T3 cells [1] (NIH3T3 cells, CCK8, 0.5 mM), the “Inhibition% @ 0.5 mM” value was found to be 20.58%. The “Inhibition% @ 1 mM” value in the data set with NIH3T3 cells [1] (NIH3T3 cells, CCK8, 1 mM) was determined as 40.95%. In the data set on NIH3T3 cells [1] (NIH3T3 cells, averages ±SD of at least three determinations), the IC50 was > 500 µM.
The term inhibition denotes the drop in the measured response relative to a control, in per cent. For `CC(=O)Nc1ccc(-n2cc(C(F)(F)F)ccc2=O)cc1` [Compound 4a, N-(4-(2-oxo-5-(Trifluoromethyl)pyridin-1(2H)-yl)phenyl)acetamide], the IC50 with NIH3T3 cells [1] (setting [4]) is > 1000 µM. For the same compound, in the data set on NIH3T3 cells [1] (Mus musculus), the inhibition at 500 µM turned out to be 10.4% and the inhibition at 1000 µM was determined as 32.6%.
On the same counts, the results for `CC(=O)Nc1ccc(-n2cc(C)ccc2=O)cc1` [Compound 4b, N-(4-(5-Methyl-2-oxopyridin-1(2H)-yl)phenyl)acetamide] are > 1000 µM, 1.3% and 25.7%.
Taken in the same sequence, the figures for `CN1CCN(CC(=O)Nc2ccc(-n3cc(C(F)(F)F)ccc3=O)cc2)CC1` [Compound 5a, 2-(4-Methylpiperazin-1-yl)-N-(4-(2-oxo-5-(trifluoromethyl)pyridin-1(2H)-yl)phenyl)acetamide] were 341 ± 7.3 µM, 51.8% and 62.4%.
`CN(C)CC(=O)Nc1ccc(-n2cc(C(F)(F)F)ccc2=O)cc1` [Compound 5b, 2-(Dimethylamino)-N-(4-(2-oxo-5-(trifluoromethyl)pyridin-1(2H)-yl)phenyl)acetamide]: in the data set with NIH3T3 cells [1] (setting [4]), the IC50 is > 500 µM. For the same compound, in the data set on NIH3T3 cells [1] (Mus musculus), the inhibition at 500 µM was 34.2% and the inhibition at 1000 µM came out at 45.8%.
In the data set with NIH3T3 cells [1] (setting [5]), `Cc1ccc(=O)n(-c2ccc(NC(=O)[C@@H](C)N(C)C)cc2)c1` [Compound 5c, (R)-2-(Dimethylamino)-N-(4-(5-methyl-2-oxopyridin-1(2H)-yl)phenyl)propanamide] had an IC50 of 490 µM. This compound also showed an IC50 in the data set on NIH3T3 cells [1] (setting [4]) of 490.2 ± 2.7 µM. Further, in the data set on NIH3T3 cells [1] (Mus musculus), the inhibition at 500 µM amounted to 26.8% and the inhibition at 1000 µM is 52.9%.
Compound `CC(=O)Nc1ccc(Cn2cc(C(F)(F)F)ccc2=O)cc1` [Compound 9a, N-(4-((2-oxo-5-(Trifluoromethyl)pyridin-1(2H)-yl)methyl)phenyl)acetamide] registered an IC50 with NIH3T3 cells [1] (setting [4]) of 132 ± 2.3 µM. In the data set on NIH3T3 cells [1] (Mus musculus), the inhibition at 500 µM amounted to 68.4% and the inhibition at 1000 µM was determined as 86.2%.
For `CC(=O)N(C(C)=O)c1ccc(Cn2cc(C(F)(F)F)ccc2=O)cc1` [Compound 9b, N-Acetyl-N-(4-((2-oxo-5-(trifluoromethyl)pyridin-1(2H)-yl)methyl)phenyl)acetamide], the “proliferation (fixed cell morphology)” value in the data set with HFL1 and with NIH3T3 cells [1] was “effectively inhibited” throughout. Also, the values for the IC50 in the data set with HFL1, in the data set on NIH3T3 cells [1] (setting [5]) and in the data set on NIH3T3 cells [1] (setting [4]) were 48 µM, 87 µM and 87.5 ± 0.7 µM, respectively. For the same compound, the solubility in water entry in the data set “Solubility in water” was “good solubility in water”. For the same compound, in the data set with NIH3T3 cells [1] (Mus musculus), the inhibition at 500 µM was 80.6%. Besides, in the data set with NIH3T3 cells [1] (Mus musculus), the inhibition at 1000 µM came out at 90.5%.
`CC(=O)Nc1ccc(Cn2cc(C)ccc2=O)cc1` [Compound 9c, N-(4-((5-Methyl-2-oxopyridin-1(2H)-yl)methyl)phenyl)acetamide]: the IC50 in the data set with NIH3T3 cells [1] (setting [4]) was determined as 113 ± 1.9 µM. In addition, in the data set with NIH3T3 cells [1] (Mus musculus), the inhibition at 500 µM came to 72.5% and the inhibition at 1000 µM turned out to be 89%.
Consider `CC(=O)N(C(C)=O)c1ccc(Cn2cc(C)ccc2=O)cc1` [Compound 9d, N-Acetyl-N-(4-((5-methyl-2-oxopyridin-1(2H)-yl)methyl)phenyl)acetamide], for which the “3T3 cell migration (transwell)” value in the data set with NHI3T3 cells (9d 50 μM) is recorded as “markedly inhibited”. Also, the “cell migration OD value” in the data set on NHI3T3 cells (9d + TGF-β1, OD value of the control is 1.0, TGF-β1 alone about 1.7) is “about 0.8”; in the data set on NHI3T3 cells (9d alone, 50 μM, OD value of the control is 1.0), “about 0.35”. In addition, the “proliferation (fixed cell morphology)” value in the data set on HFL1 and in the data set on NIH3T3 cells [1] was “effectively inhibited” in each case. The IC50 with HFL1 is 35 µM; with NIH3T3 cells [1] (setting [5]), 69 µM; with NIH3T3 cells [1] (setting [4]), 69.1 ± 2.7 µM. In addition, the “expression of α-SMA” value in the data set on α-SMA is “decreased”. Also, the “expression of E-cadherin” value in the data set on E-cadherin is given as “reversed after 9d treatment, higher than the control group”. In addition, in the data set on KM mice, the “histopathology (H&E) of liver, kidney, heart, spleen” value is “no pathological abnormalities such as inflammation, injury and necrosis”. Besides, the solubility in water entry in “Solubility in water” is given as “good solubility in water”. For the same compound, in the data set with NIH3T3 cells [1] (Mus musculus), the inhibition at 500 µM worked out at 88.4%. For the same compound, the inhibition at 1000 µM with NIH3T3 cells [1] (Mus musculus) is 98.7%. The “times the anti-fibrosis activity of pirfenidone” value with NIH3T3 cells [1] (relative to pirfenidone IC50 2.75 mM) is given as “more than 40 times”.
In the case of `CN1CCN(CC(=O)Nc2ccc(Cn3cc(C(F)(F)F)ccc3=O)cc2)CC1` [Compound 10a, 2-(4-Methylpiperazin-1-yl)-N-(4-((2-oxo-5-(trifluoromethyl)pyridin-1(2H)-yl)methyl)phenyl)acetamide], in the data set on NIH3T3 cells [1] (setting [4]), the IC50 was found to be 246.3 ± 1.8 µM. Moreover, in the data set with NIH3T3 cells [1] (Mus musculus), the inhibition at 500 µM came to 66.5% and the inhibition at 1000 µM came to 87.7%.
On the same counts, the results for `CN(C)CC(=O)Nc1ccc(Cn2cc(C(F)(F)F)ccc2=O)cc1` [Compound 10d, 2-(Dimethylamino)-N-(4-((2-oxo-5-(trifluoromethyl)pyridin-1(2H)-yl)methyl)phenyl)acetamide] are 273.1 ± 1.5 µM, 52.4% and 71.3%.
Consider `CC(=O)N(C)c1ccc(Cn2cc(C(F)(F)F)ccc2=O)cc1` [Compound 11a, N-Methyl-N-(4-((2-oxo-5-(trifluoromethyl)pyridin-1(2H)-yl)methyl)phenyl)acetamide], for which, in the data set with NIH3T3 cells [1] (setting [4]), half-maximal inhibition (IC50) was put at 146 ± 5.5 µM. Besides, in the data set with NIH3T3 cells [1] (Mus musculus), the inhibition at 500 µM stood at 67.9% and the inhibition at 1000 µM amounted to 78.5%.
On the same counts, the results for `CC(=O)N(C)c1ccc(Cn2cc(C)ccc2=O)cc1` [Compound 11b, N-Methyl-N-(4-((5-methyl-2-oxopyridin-1(2H)-yl)methyl)phenyl)acetamide] are 140 ± 9.8 µM, 66.7% and 79.4%.
As for `Cc1ccc(=O)n(-c2ccccc2)c1` [pirfenidone, 5-methyl-1-phenyl-2[1H]-pyridone, reference compound], the incidence of photo-sensitivity in data set [2] is reported as 51.7%. For the same compound, the IC50 in the data set with NIH3T3 cells [3] was 2750 µM. In addition, the IC50 in the data set on NIH3T3 cells [1] (setting [4]) was > 1000 µM. Besides, in the data set with NIH3T3 cells [1] (Mus musculus), the inhibition at 500 µM is 17.9% and the inhibition at 1000 µM came to 35.7%.
Turning to “TGF-β1: recombinant TGF-β1, key fibrogenic factor used to induce epithelial–mesenchymal transition and cell migration [reference compound]”, in the data set with NHI3T3 cells (TGF-β1 alone, OD value of the control is 1.0), the “cell migration OD value” is “about 1.7”.

Source of the values: PMC9102048 (RSC Advances, 2022).
